# Experimental data pooled from the literature.
# Each line is one published result; the experiments were not run side by side.
# Target: Muscarinic acetylcholine receptor M5 (CHRM5, Homo sapiens, UniProt P08912)
# Tested at: 10 µM
# One construct used (P08912 1-532): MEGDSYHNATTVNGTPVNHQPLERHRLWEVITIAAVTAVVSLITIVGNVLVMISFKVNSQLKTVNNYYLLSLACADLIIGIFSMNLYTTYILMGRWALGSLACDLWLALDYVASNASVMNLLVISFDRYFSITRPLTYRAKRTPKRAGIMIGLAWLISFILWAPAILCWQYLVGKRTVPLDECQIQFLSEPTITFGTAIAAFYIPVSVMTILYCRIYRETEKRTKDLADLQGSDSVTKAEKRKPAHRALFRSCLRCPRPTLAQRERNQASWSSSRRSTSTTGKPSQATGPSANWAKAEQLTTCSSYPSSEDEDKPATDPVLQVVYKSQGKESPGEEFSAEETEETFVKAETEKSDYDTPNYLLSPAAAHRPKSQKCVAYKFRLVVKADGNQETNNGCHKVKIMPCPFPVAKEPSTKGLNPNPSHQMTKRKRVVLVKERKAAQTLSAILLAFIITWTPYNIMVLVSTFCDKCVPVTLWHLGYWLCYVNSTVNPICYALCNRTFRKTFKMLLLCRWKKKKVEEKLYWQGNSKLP
Compound,test,inhibition [%]
CO[C@@H](C)c1c(Nc2ccc([C@H](N(C)C(=O)C3CCS(=O)(=O)CC3)C(F)(F)F)cc2)cnc2cc(Cl)nn12,ligand displacement,14.6
N#Cc1cc(Cn2c(N3CCCC3)nc3ccccc32)ccc1F,ligand displacement,10.9
O=C(c1ccc(Cl)cc1)N(Cc1ccccc1)C1CCCCC1,cell-free assay,-9.6
CCCNc1nc2ccccc2n1Cc1ccc(Cl)cc1,ligand displacement,14.5
CNC(=N)NCCC[C@H](NC(=O)[C@H](CC(C)C)NC(=O)NNC(=O)[C@H](Cc1ccccc1)NC(=O)[C@H](CO)NC(=O)[C@H](CC(N)=O)NC(=O)[C@@H](Cc1ccncc1)NC(=O)[C@H](N)Cc1ccc(O)cc1)C(=O)N[C@@H](Cc1ccccc1)C(N)=O,ligand displacement,14.9
CN(C(=O)n1cnc(-c2ccc[n+]([O-])c2)c1)C1CCCCC1,cell-free assay,8.59
CCN(CC)c1ccc(C2Nc3ccc(C(=O)c4ccccc4)cc3NC3=C2C(=O)CC(C)(C)C3)cc1 (centres unmarked),"ligand displacement, radioligand",20
COc1cc(NC(C)=O)c(Cl)cc1C(=O)Nc1nccs1,cell-free assay,-6.1
